# Source: PubChem (several laboratories)
# This is a sample that favours compounds with a hit; in the whole collection about 6.4% have one here.
# Ecoli WT expand – blocks growth of wild type E. coli BW25113 | OD600 absorbance | growth inhibition, % at 100 µM | actives 0.15% (n = 98,000);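 active = growth inhibition above about 50% at one test dose, limit read from the data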;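 note: growth measured after 20 h incubation at 37 °C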
# Fibroblast inh – blocks proliferation of human lung fibroblasts; LL 47 human lung fibroblast viability, ATP luminescence; stronger effect = lower value; viability, % at 10 µM; actives 1.1% (n = 85,000); AID 719;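 active = viability at or below 50% in the single dose screen; inactive = viability above 50%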;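 note: compound exposure lasted 72 h before the ATP readout; 100% = median luminescence of untreated cell-only wells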
#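 test system = LL 47 human lung fibroblasts | amount = 1,150 fibroblasts seeded per well | medium = 15% FBS in IMEM | times = overnight cell rest, 72 h compound treatment at 37 °C | measured by = CellTiter-Glo luminescence measuring cellular ATP | read-out = viability percentage against median untreated-cell control | benchmarks = cell-only wells, no compound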
# Jurkat viability – cytotoxicity toward Jurkat cells. Jurkat E6.1 viability, ATP luminescence, 48 h. inhibition, % at 4 µM. actives 1.2% (n = 56,000). AID 463;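 active = inhibition above the mean inhibition of all tested compounds plus 3 SD, cut at about 28% in these data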
# HUVEC inhibit – human endothelial cell proliferation inhibition. viability, % at 10 µM (by protocol). actives 1.1% (n = 86,000). HUVEC proliferation, CellTiter-Glo luminescence, 72 h; stronger effect = lower value. AID 648;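 active = viability at or below 30%; inactive = viability above 30%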;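 note: 100% = median luminescence of DMSO-only cell control wells on each plate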
# H69AR growth 86K – blocks growth of human H69AR lung tumor cells | H69AR lung tumor viability, ATP luminescence, 72 h; stronger effect = lower value | viability, % at 10 µM | actives 6% (n = 85,000) | AID 598;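 active = viability at or below 40%; inactive = viability above 40%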;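 note: multidrug resistant small cell line overexpressing MRP-1 efflux transporter; 100% = mean luminescence of untreated control wells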
# tolC growth inh – E. coli tolC mutant growth inhibition; E. coli BW25113 tolC mutant growth, OD615; growth inhibition, % at 10 µM (by protocol); actives 2.2% (n = 65,000); AID 573;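 active = growth inhibition at or above a cutoff equal to the mean over every tested compound plus 3 SD, cut at about 60% in these data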;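 note: growth measured after 20 h incubation at 37 °C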
#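 System: E. coli ΔtolC::kan strain BW25113; Buffer or medium: LB broth supplemented with 50 µg/mL kanamycin; Compound: 10 µM final, single dose; Incubation: bacterial growth with compound for 20 h at 37 °C; Signal: A615 absorbance measurement; Evaluation: growth inhibition in percent.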
# * hit, by the source's call; nt = no result shown.
SMILES,Ecoli WT expand,Fibroblast inh,Jurkat viability,HUVEC inhibit,H69AR growth 86K,tolC growth inh
O=C(O)CCC(=O)N1CCc2cc(S(=O)(=O)N3CCC(Cc4ccccc4)CC3)ccc21,-12,97,-5,102,103,100*
CCCCCOC(=O)c1[nH]c2c(c1C)C(=O)CC(c1ccco1)C2 (stereo not drawn),nt,nt,101*,nt,nt,32
O=C(c1ccc(COc2c(F)c(F)cc(F)c2F)o1)N1CCN(c2ccc(Cl)cc2)CC1,-7,90,0,95,48,62*
CC(C)Oc1ccc(C(=O)Nc2ccc(NC(=O)c3ccco3)c(Cl)c2)cc1,-1,102,nt,105,88,nt
O=C(Nc1nc(-c2nc3ccccc3s2)cs1)c1ccc(S(=O)(=O)N2CCOCC2)cc1,-6,100,50*,79,45,21
Cc1cccc(-c2nc(CS(=O)CC(=O)NCCCSC3CCCCC3)c(C)o2)c1 (stereo not drawn),-16,96,1,91,79,73*
Cc1nn2c(c1-c1ccc(Cl)cc1)N=C(c1ccco1)CC2c1ccccc1 (stereo not drawn),-7,87,nt,91,65,nt
COc1ccc(NC(=O)COC(=O)c2c3c(nc4ccccc24)CCCC3)cc1Cl,-16,nt,nt,nt,nt,nt
COc1cc([N+](=O)[O-])ccc1N/C=C/C(=O)c1cccs1,-13,79,nt,29*,42,nt
CCCCCCCCCn1c2c(c(=N)c3c1CCC3)CCC2,nt,28*,nt,3.9*,8.6*,nt
COc1ccc(C(=O)N(Cc2ccccc2)Cc2cc3cc4c(cc3[nH]c2=O)OCCO4)cc1,-7,42*,nt,28*,18*,nt
COc1ccc(C(=O)CCN2CCCCCC2)cc1,12,nt,nt,nt,nt,0
Cc1noc(C)c1COC(=O)CCN1c2ccccc2Sc2ccccc21,-12,102,5,101,94,47
CCn1c(N)c(C(=O)NC)sc1=S,9,97,-2,95,20*,-13
CC(=O)N1CCN2C(=O)C1CCCC(=O)c1cc(C)ccc12 (stereo not drawn),nt,96,nt,94,94,nt
O=c1cc(N2CCC(Cc3ccccc3)CC2)[nH]c(=O)n1C1CCCCC1,-10,87,-3,72,27*,-25
Cc1ccc(-c2noc(CCC(=O)NC3CCCc4ccccc43)n2)cc1 (stereo not drawn),-22,105,-1,88,20*,7
COc1cc(NS(C)(=O)=O)c(OC)cc1NC(=O)c1cccc(F)c1,8,115,-6,94,91,-8
O=C(CCS(=O)(=O)c1ccccc1)Nc1nc(-c2ccccn2)cs1,nt,56,-8,70,4.0*,13
Cn1c(=O)c2c(nc(N3CCN(Cc4ccccc4)CC3)n2CCCc2ccccc2)n(C)c1=O,-16,89,0,67,74,40
CCCCCCCCC(=O)N/N=C/c1ccccn1,22,nt,nt,nt,nt,nt
c1ccc(C(CN2CCOCC2)c2ccccc2)cc1,1,98,3,100,91,-3
N#Cc1nc(Cc2ccccc2)oc1NCc1cccnc1,nt,nt,-8,nt,nt,6
c1ccc2c(c1)[nH]c1c(N3CCCC3)ncnc12,32,102,33*,90,86,45
COc1cc(-c2cc(OC)c3c(C)oc(C)c3c(=O)c2)ccc1O,7,86,2,72,30*,7
SMILES,Ecoli WT expand,Fibroblast inh,Jurkat viability,HUVEC inhibit,H69AR growth 86K,tolC growth inh
CCCOc1ccc(-c2nc(OC)c3ccccc3n2)cc1,2,93,nt,86,52,nt
Cc1ccc(-c2nnn(CC(=O)N(CC(=O)NC3CCCCC3)c3ccc(F)c(Cl)c3)n2)o1,nt,40*,nt,37,8.3*,nt
CCCCCOc1ccc(C(=O)C(c2ccccc2)N2CCOCC2)cc1 (stereo not drawn),nt,95,nt,116,67,nt
COc1ccc(Cl)cc1NC(=O)Nc1cccc([N+](=O)[O-])c1C,-7,nt,nt,nt,nt,nt
COc1ccc(OC)c(S(=O)(=O)N(C)CC(=O)N2CCN(c3ccc(F)cc3)CC2)c1,3,18*,8,101,95,6
Cc1nn(Cc2ccccc2)c2c1C(c1cccc(Cl)c1)C(C#N)=C(N)O2 (stereo not drawn),4,80,nt,78,82,nt
CC1(C)Cc2c(C#N)c(OCC(=O)c3ccc(Cl)cc3)nc(-c3ccco3)c2CO1,-10,42*,-4,60,58,-15
O=C(c1ccccc1F)N1CCN(c2cccc(C(F)(F)F)c2)CC1,10,100,9,95,90,15
